Data from ChEMBL document CHEMBL2346613, “Synthesis of indazole based diarylurea derivatives and their antiproliferative activity against tumor cell lines” (Bioorg Med Chem Lett, 2013).

Columns and labels:
MDA-MB-231 = test: Cytotoxicity against human MDA-MB-231 cells after 72 hrs by MTT assay; type: functional, cell-based; details: MDA-MB-231, 72 h
In short: (§1)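 Cells were kept in RPMI-1640 or DMEM with 10% heat-inactivated FBS, penicillin–streptomycin, 2 mM glutamine and 10 mM HEPES at 37 °C, 5% CO2. They were trypsinized, seeded at 3 × 10³ per well and allowed 24 h before exposure to a range of concentrations for 72 h. MTT (5 mg/mL stock) was added for 4 h, absorbance read at 570 nm, and IC50 calculated.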

Bel-7402 = test: Cytotoxicity against human Bel7402 cells after 72 hrs by MTT assay; type: functional, cell-based; details: Bel-7402, 72 h; in short: as §1
SGC-7901 = test: Cytotoxicity against human SGC7901 cells after 72 hrs by MTT assay; type: functional, cell-based; details: SGC-7901, 72 h; in short: as §1
HepG2 = test: Cytotoxicity against human HepG2 cells after 72 hrs by MTT assay; type: functional, cell-based; details: HepG2, 72 h; in short: as §1
HT-29 = test: Cytotoxicity against human HT-29 cells after 72 hrs by MTT assay; type: functional, cell-based; details: HT-29, 72 h; in short: as §1
LoVo = test: Cytotoxicity against human LoVo cells after 72 hrs by MTT assay; type: functional, cell-based; in short: as §1
OS-RC-2 = test: Cytotoxicity against human OS-RC2 cells after 72 hrs by MTT assay; type: functional, cell-based; details: OS-RC-2, 72 h; in short: as §1
A549 = test: Cytotoxicity against human A549 cells after 72 hrs by MTT assay; type: functional, cell-based; details: A549, 72 h; in short: as §1
NCI-H460 = test: Cytotoxicity against human NCI-H460 cells after 72 hrs by MTT assay; type: functional, cell-based; details: NCI-H460, 72 h; in short: as §1
Mus musculus [1] = test: Acute toxicity against mouse at 2000 mg/kg, po administered as single dose; type: organism-based; design: dose 2000 mg/kg, route oral; details: in vivo
In short: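 Mice received one oral dose, and the read-out was any sign of toxicity. The highest dose given without signs was recorded as the tolerated single oral dose.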

Mus musculus [2] = test: Toxicity against mouse at 1460 mg/kg, po administered as single dose; type: organism-based; design: dose 1460 mg/kg, route oral; details: in vivo
In short: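 Acute toxicity was tested in mice by a single oral dose, with doses up to 2000 mg/kg. Animals were watched for any sign of toxicity.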

## O=C(Nc1ccc(-n2ncc3ccccc32)cc1)Nc1ccc(Cl)c(C(F)(F)F)c1
MDA-MB-231
  IC50: 5 µM
Bel-7402
  IC50: 10.6 µM
SGC-7901
  IC50: > 32 µM
HepG2
  IC50: 8 µM
HT-29
  IC50: 18.2 µM
LoVo
  IC50: 8.7 µM
OS-RC-2
  IC50: 32 µM
A549
  IC50: 9.9 µM
NCI-H460
  IC50: 5.5 µM

## COc1cccc2c1cnn2-c1ccc(NC(=O)Nc2ccc(Cl)c(C(F)(F)F)c2)cc1
MDA-MB-231
  IC50: 1.2 µM
Bel-7402
  IC50: 2.9 µM
SGC-7901
  IC50: 29.8 µM
HepG2
  IC50: 4 µM
HT-29
  IC50: > 32 µM
LoVo
  IC50: > 32 µM
OS-RC-2
  IC50: 28.8 µM
A549
  IC50: 3.7 µM
NCI-H460
  IC50: 2.2 µM

## O=C(Nc1ccc(-n2ncc3c(C(F)(F)F)cccc32)cc1)Nc1ccc(Cl)c(C(F)(F)F)c1
MDA-MB-231
  IC50: 2 µM
Mus musculus [1]
  Activity: Non-toxic
Bel-7402
  IC50: 16 µM
SGC-7901
  IC50: > 32 µM
HepG2
  IC50: 8 µM
HT-29
  IC50: 2.9 µM
LoVo
  IC50: 3 µM
OS-RC-2
  IC50: > 32 µM
A549
  IC50: 3 µM
NCI-H460
  IC50: 1.6 µM

## Cc1cccc2c1cnn2-c1ccc(NC(=O)Nc2ccc(Cl)c(C(F)(F)F)c2)cc1
MDA-MB-231
  IC50: 2.3 µM
Bel-7402
  IC50: 6.7 µM
SGC-7901
  IC50: 14.2 µM
HepG2
  IC50: 4 µM
HT-29
  IC50: 32 µM
LoVo
  IC50: 3.9 µM
OS-RC-2
  IC50: 32 µM
A549
  IC50: 5.5 µM
NCI-H460
  IC50: 2.5 µM

## O=C(Nc1ccc(-n2ncc3ccncc32)cc1)Nc1ccc(Cl)c(C(F)(F)F)c1
MDA-MB-231
  IC50: > 32 µM
Bel-7402
  IC50: 4 µM
SGC-7901
  IC50: > 32 µM
HepG2
  IC50: 16 µM
HT-29
  IC50: 29.5 µM
LoVo
  IC50: 7.1 µM
OS-RC-2
  IC50: > 32 µM
A549
  IC50: 10.6 µM
NCI-H460
  IC50: 4.8 µM

## O=C(Nc1ccc(-n2ncc3c(Cl)cccc32)cc1)Nc1ccc(Cl)c(C(F)(F)F)c1
MDA-MB-231
  IC50: 1.6 µM
Mus musculus [1]
  Activity: Non-toxic
Bel-7402
  IC50: 2 µM
SGC-7901
  IC50: 4.6 µM
HepG2
  IC50: 1.9 µM
HT-29
  IC50: 4.6 µM
LoVo
  IC50: 3.6 µM
OS-RC-2
  IC50: 3.1 µM
A549
  IC50: 3.1 µM
NCI-H460
  IC50: 1.3 µM

## O=C(Nc1ccc(-n2ncc3cnccc32)cc1)Nc1ccc(Cl)c(C(F)(F)F)c1
MDA-MB-231
  IC50: 16 µM
Bel-7402
  IC50: 2.7 µM
SGC-7901
  IC50: 22.6 µM
HepG2
  IC50: 4 µM
HT-29
  IC50: 10.5 µM
LoVo
  IC50: 8 µM
OS-RC-2
  IC50: > 32 µM
A549
  IC50: 3.4 µM
NCI-H460
  IC50: 1.4 µM

## O=C(Nc1ccc(-n2ncc3c(C(F)(F)F)cccc32)cc1)Nc1ccc(C(F)(F)F)cc1
MDA-MB-231
  IC50: 2 µM
Mus musculus [1]
  Activity: Non-toxic
Bel-7402
  IC50: 1 µM
SGC-7901
  IC50: 4 µM
HepG2
  IC50: 1 µM
HT-29
  IC50: 3.3 µM
LoVo
  IC50: 2.2 µM
OS-RC-2
  IC50: 4 µM
A549
  IC50: 0.8 µM
NCI-H460
  IC50: 0.8 µM

## O=C(Nc1ccc(-n2ncc3cccnc32)cc1)Nc1ccc(Cl)c(C(F)(F)F)c1
MDA-MB-231
  IC50: > 32 µM
Bel-7402
  IC50: 20.9 µM
SGC-7901
  IC50: > 32 µM
HepG2
  IC50: > 32 µM
HT-29
  IC50: > 32 µM
LoVo
  IC50: 32 µM
OS-RC-2
  IC50: > 32 µM
A549
  IC50: > 32 µM
NCI-H460
  IC50: 16.6 µM

## O=C(Nc1ccc(-n2ncc3c(F)cccc32)cc1)Nc1ccc(Cl)c(C(F)(F)F)c1
MDA-MB-231
  IC50: 3.1 µM
Bel-7402
  IC50: 16 µM
SGC-7901
  IC50: 32 µM
HepG2
  IC50: 29.5 µM
HT-29
  IC50: 8.2 µM
LoVo
  IC50: 9.8 µM
OS-RC-2
  IC50: 32 µM
A549
  IC50: 3.8 µM
NCI-H460
  IC50: 3.4 µM

## CNC(=O)c1cc(Oc2ccc(NC(=O)Nc3ccc(Cl)c(C(F)(F)F)c3)cc2)ccn1 [SORAFENIB]
Mus musculus [2]
  Activity: Non-toxic
MDA-MB-231
  IC50: 2 µM
Bel-7402
  IC50: 5.8 µM
SGC-7901
  IC50: 6.9 µM
HepG2
  IC50: 4 µM
HT-29
  IC50: 4 µM
LoVo
  IC50: 3.3 µM
OS-RC-2
  IC50: 16 µM
A549
  IC50: 4 µM
NCI-H460
  IC50: 3.9 µM

## O=C(Nc1ccc(-n2ncc3c(Cl)cccc32)cc1)Nc1ccc(C(F)(F)F)cc1
MDA-MB-231
  IC50: 2.7 µM
Bel-7402
  IC50: 8 µM
SGC-7901
  IC50: 6 µM
HepG2
  IC50: 6.7 µM
HT-29
  IC50: 1 µM
LoVo
  IC50: 5.1 µM
OS-RC-2
  IC50: 4.6 µM
A549
  IC50: 6 µM
NCI-H460
  IC50: 6.8 µM

## CNc1cccc2c1cnn2-c1ccc(NC(=O)Nc2ccc(Cl)c(C(F)(F)F)c2)cc1
MDA-MB-231
  IC50: 3.6 µM
Bel-7402
  IC50: 5 µM
SGC-7901
  IC50: 6.9 µM
HepG2
  IC50: 3 µM
HT-29
  IC50: 5.9 µM
LoVo
  IC50: 6.3 µM
OS-RC-2
  IC50: 10.6 µM
A549
  IC50: 4.9 µM
NCI-H460
  IC50: 2.6 µM

## O=C(Nc1ccc(-n2ncc3c(Br)cccc32)cc1)Nc1ccc(Cl)c(C(F)(F)F)c1
MDA-MB-231
  IC50: 7.7 µM
Bel-7402
  IC50: 1.3 µM
SGC-7901
  IC50: 16.6 µM
HepG2
  IC50: 2.5 µM
HT-29
  IC50: 4 µM
LoVo
  IC50: 1.7 µM
OS-RC-2
  IC50: 9.9 µM
A549
  IC50: 2.3 µM
NCI-H460
  IC50: 1.3 µM
